In the library only some 5.3% were active in any assay of this set; here they are far more common.
Beta cell apopt – blocks beta cell apoptosis; INS-1E cytokine-induced death, ATP luminescence, 48 h; percent of positive-control rescue, neutral wells zero; protection from apoptosis, % (test concentration not listed); 300,000 compounds, 0.8% hits; AID 435005;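 active = Every replicate reaches about 75%, or at least half do and their mean reaches it too, limit read from the data; inconclusive = At least half of replicates reach the limit but their mean does not; inactive = Under half of replicates reach the limit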;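 also: higher means more ATP so stronger rescue from cytokine killing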
Mdm2-MdmX inh – disrupts the human Mdm2-MdmX interaction | SaOS-2 split-luciferase Mdm2/MdmX complementation, luminescence | inhibition, % at 8 µM | 330,000 compounds, 3% hits;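 active = inhibition of at least 50% at 8 µM in the primary screen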
Target sequence (O15151 whole entry, looked up): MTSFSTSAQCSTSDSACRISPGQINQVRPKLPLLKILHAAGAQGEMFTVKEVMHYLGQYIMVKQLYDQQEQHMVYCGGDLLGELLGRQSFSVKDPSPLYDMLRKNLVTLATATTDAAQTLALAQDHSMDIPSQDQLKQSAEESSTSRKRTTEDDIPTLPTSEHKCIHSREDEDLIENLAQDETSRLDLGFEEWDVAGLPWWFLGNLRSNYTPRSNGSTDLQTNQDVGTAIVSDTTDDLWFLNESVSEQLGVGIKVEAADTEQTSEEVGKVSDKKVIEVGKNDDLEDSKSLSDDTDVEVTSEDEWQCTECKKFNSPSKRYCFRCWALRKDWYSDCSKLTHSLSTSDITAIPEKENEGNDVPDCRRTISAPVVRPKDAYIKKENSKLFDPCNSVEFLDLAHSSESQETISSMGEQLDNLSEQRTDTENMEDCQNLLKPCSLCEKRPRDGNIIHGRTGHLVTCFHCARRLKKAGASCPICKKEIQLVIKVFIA
Target sequence (Q00987 whole entry, looked up): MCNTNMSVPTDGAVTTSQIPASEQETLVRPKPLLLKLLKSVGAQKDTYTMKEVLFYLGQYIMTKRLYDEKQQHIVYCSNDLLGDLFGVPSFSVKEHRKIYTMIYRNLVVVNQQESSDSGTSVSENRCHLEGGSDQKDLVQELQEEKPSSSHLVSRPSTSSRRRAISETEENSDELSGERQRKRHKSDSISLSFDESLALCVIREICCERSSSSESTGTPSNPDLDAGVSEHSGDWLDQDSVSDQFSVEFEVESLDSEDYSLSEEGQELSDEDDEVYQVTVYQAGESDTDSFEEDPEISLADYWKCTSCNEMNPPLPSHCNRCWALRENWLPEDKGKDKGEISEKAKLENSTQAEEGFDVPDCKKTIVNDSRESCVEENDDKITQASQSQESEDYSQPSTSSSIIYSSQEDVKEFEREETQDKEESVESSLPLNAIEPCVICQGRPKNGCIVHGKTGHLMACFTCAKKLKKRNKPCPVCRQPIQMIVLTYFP
NALP3 yeast inh – inhibitors of NALP3 inflammasome in yeast; 330,000 compounds, 0.39% hits; AID 2825; Yeast reconstituted NLRP3/ASC/caspase-1, beta-gal luminescence, 24 h; inhibition, % at 10 µM;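 active = inhibition of 50% or more; inactive = inhibition below 50%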
Calb FLC – affects C. albicans growth with fluconazole; C. albicans CaCi-2 (fluconazole-resistant clinical isolate) + fluconazole, Alamar Blue growth, 48 h; growth inhibition, % (concentration not given with the values); 300,000 compounds, 0.57% hits;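 active = growth inhibition above about 58% in most replicates, limit read from the data, passing the limit was not always enough; inconclusive = exactly half the replicates above a set limit; inactive = most replicates below a set limit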;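 also: all wells also contain fluconazole at 8 µg/ml as a sub-toxic cotreatment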
T cruzi inh – T. cruzi replication inhibition; T. cruzi beta-gal in NIH3T3, luminescence, 90 h; inhibition, % (no concentration beside the values); 300,000 compounds, 1.4% hits; AID 1885;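 active = mean inhibition across valid replicates above about 55%, limit read from the data; inconclusive = mean below that limit but half or more replicates reach it; inactive = mean below it, under half of replicates reach it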;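 also: signal also drops with host cell toxicity which is not excluded here; higher percent means less beta-gal luminescence so fewer parasites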
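Read-out: Parasite load inhibition, % | Test system: Mouse NIH/3T3 fibroblasts infected with β-gal-expressing T. cruzi Tulahuen C4 | Amount: 5,000 cells/well | Medium: DMEM, 2% fetal bovine serum | Signal: GalScreen β-gal luminescence, detergent lysis, 60 min | Timing: 3 h attach, ≥90 h co-culture | Also added: Tulahuen C4 trypomastigotes, 5000/well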
CSC inhib – cancer stem cell inhibition | 300,000 compounds, 1.1% hits | cancer stem cell-like cells viability, luminescence | inhibition, % at 7.5 µM; in the data active = inhibition above about 75%; inconclusive = no clear call, values can overlap the other calls; tested in HMLE shEcad cells
Mdm2-MdmX conf – human Mdm2/MdmX binding inhibition, confirmed. AID 489028. 10,000 compounds, 55% hits. luminescent assay. inhibition, % at 8 µM. shares compounds with Mdm2-MdmX inh; in the data active = inhibition above about 40%
Full FLuc ctr – full-length luciferase inhibition in Mdm2/MdmX counter-screen; 6,200 compounds, 77% hits; inhibition, % at 8 µM; AID 504607; SaOS-2 full-length luciferase counterscreen, luminescence; shares compounds with Mdm2-MdmX inh;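 active = mean inhibition at 8 µM reaching about 37%, which flags the compound as non-specific, limit read from the data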;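 also: p53-null SaOS-2 cells with luciferase driven by a doxycycline-inducible promoter; compound on cells about two nights before reading with doxycycline added after day one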
Of the large screens only hits and unclear results are named; the others gave an inactive call (follow-up assays come after a bar, where shown).

Cc1ccc(-c2csc(NC(=O)c3cc([N+](=O)[O-])ccc3N3CCOCC3)n2)cc1	none
COc1ccc2nc3cc(Cl)ccc3c(Nc3cc(CN4CCCC4)c(O)c(CN4CCCC4)c3)c2n1	Beta cell apopt inconclusive, Mdm2-MdmX inh 98.9, T cruzi inh 58.7 | Mdm2-MdmX conf 53.2 | Full FLuc ctr 77.2
O=C(Cc1ccccc1)N/N=C/c1cc(Br)cc(Br)c1O	Mdm2-MdmX inh 59.4 | Mdm2-MdmX conf 73.2 | Full FLuc ctr 43.7
Cc1cc(=O)oc2cc(OCC(=O)Nc3nccs3)ccc12	none
COC(=O)CN(C)C(=O)c1ccc2nc(Cc3cccc(Cl)c3)oc2c1	none
CC(=O)c1ccc(OCCCC(=O)Nc2ccc3c(c2)OCCO3)cc1	none (no result: Calb FLC, T cruzi inh)
O=C1N[C@@H](Cc2ccccc2)C(=O)N2[C@@H]3N(S(=O)(=O)c4ccccc4)c4ccccc4[C@]3(Br)C[C@@H]12	none (no result: Beta cell apopt)
COc1ccc(/C=C2/NC(=O)N(Cc3ccccc3F)C2=O)cc1OC	Mdm2-MdmX inh 85 | Mdm2-MdmX conf inactive
Cc1ccc2nc(-c3ccncc3)cc(C(=O)N3CCOCC3)c2c1	none (no result: Beta cell apopt)
COCCn1c(SCC(=O)Nc2ccc(C(N)=O)cc2)nc2c([nH]c3ccccc32)c1=O	Mdm2-MdmX inh 73.8 (no result: Calb FLC) | Mdm2-MdmX conf inactive | Full FLuc ctr 51.5
O=[N+]([O-])c1cc(S(=O)(=O)C(F)(F)F)ccc1Sc1nc2ccccc2s1	Mdm2-MdmX inh 96, Calb FLC 111, CSC inhib 101 | Mdm2-MdmX conf inactive
COc1ccccc1-c1cc(C(F)(F)F)nc(S(=O)(=O)CCCC(=O)NCc2ccc(F)cc2)n1	Mdm2-MdmX inh 99, CSC inhib 77 | Mdm2-MdmX conf 90 | Full FLuc ctr 51
c1ccc(CCNc2nc(-c3ccccn3)nc3ccccc23)cc1	Beta cell apopt 96, Mdm2-MdmX inh 93, T cruzi inh 76 | Mdm2-MdmX conf 89 | Full FLuc ctr inactive
COc1ccc(-c2cc(C(=O)Nc3nc4c(C)cccc4s3)c3ccccc3n2)cc1OC	none (no result: Beta cell apopt, CSC inhib)
Cc1ccc(-c2ccc(SCC(=O)N3CCN(c4ccccc4)CC3)nn2)cc1	none
O=C(CCl)N1N=C(c2ccco2)CC1c1ccco1 (centres undefined)	Mdm2-MdmX inh 97 (no result: Beta cell apopt) | Mdm2-MdmX conf 49 | Full FLuc ctr inactive
Cc1ccc(N2CC(C(=O)Nc3nccs3)CC2=O)cc1Cl (centres undefined)	Mdm2-MdmX inh 83.7 | Mdm2-MdmX conf 69.0 | Full FLuc ctr active
O=C1CCN(C(=O)c2ccccc2)C2CCCCC12 (centres undefined)	none
COc1cc(C2=NOC(C(=O)NCc3ccco3)C2)cc(OC)c1OC (centres undefined)	Mdm2-MdmX inh 64 | Mdm2-MdmX conf 57 | Full FLuc ctr 73
CC(C)n1cc(CN2CCCC(C(=O)Nc3cccc(-c4cc5ccccc5[nH]4)c3)C2)cn1 (centres undefined)	Mdm2-MdmX inh 78 | Mdm2-MdmX conf inactive
Cc1cccc2c(N)c3c(nc12)N(C)CC3	none
Cn1c(=O)c(C(=O)NCCCc2ccccc2)c(O)c2ccccc21	none
CCOC(=O)c1c(NC(=S)N2CCCCC2)sc2c1CCN(C(=O)OCC)C2	Mdm2-MdmX inh 72.0, CSC inhib 93.3 | Mdm2-MdmX conf inactive
O=C(O)CNC(=O)/C(=C\c1cccc([N+](=O)[O-])c1)NC(=O)c1ccco1	none
O=C(NCCCN1CCOCC1)c1ccc(-n2nc(C(F)(F)F)cc2-c2cccs2)cc1	Mdm2-MdmX inh 77 | Mdm2-MdmX conf inactive
Cc1ccc(SCCC(=O)N(C)CC(=O)Nc2c(C)cccc2C)cc1	none
CCCn1c2c(c(=N)c3c1CCC3)CCCC2	none
CC(=O)C(C)n1c(CN(C)Cc2ccccc2)nc2c1c(=O)n(C)c(=O)n2C (centres undefined)	none
COc1cccc(N2CCN(c3ncnc4c3[nH]c3ccc(F)cc34)CC2C)c1 (centres undefined)	Beta cell apopt 110, Mdm2-MdmX inh 98, T cruzi inh inconclusive | Mdm2-MdmX conf 100 | Full FLuc ctr inactive
FC(F)(F)c1nnc2c(Sc3ccccn3)nc3ccccc3n12	none
CCOC(=O)c1cnc2ccc(C(=O)OC)cc2c1Nc1ccc(C(=O)O)cc1	none
O=[N+]([O-])c1cccc(-c2nnc(C34CC5CC(CC(C5)C3)C4)o2)c1	none
NC(=S)N/N=C/c1c(O)ccc2ccccc12	Mdm2-MdmX inh 50.5 (no result: CSC inhib) | Mdm2-MdmX conf inactive | Full FLuc ctr 44.8
C[C@@H](NC(=O)c1[nH]cnc1C(=O)Nc1ccccc1)c1ccccc1	none (no result: Calb FLC, T cruzi inh)
NS(=O)(=O)c1ccc(CCNC(=O)c2cc(-c3ccc(Br)cc3)nc3ccccc23)cc1	none
O=C(CCl)N=c1sccn1Cc1ccc(Cl)cc1Cl	Mdm2-MdmX inh 99.9, T cruzi inh 99.1 | Mdm2-MdmX conf 99.8 | Full FLuc ctr 54.1
C/C(=N\NC(=O)C(c1ccccc1)c1ccccc1)c1ccccn1	Beta cell apopt 87.8, Mdm2-MdmX inh 74.8 | Mdm2-MdmX conf 64.2 | Full FLuc ctr 49.6
Cc1c(C(=O)OC2CCCC2)[nH]c2c1C(=O)CC(c1ccco1)C2 (centres undefined)	Mdm2-MdmX inh 68 | Mdm2-MdmX conf 48 | Full FLuc ctr 78
Cn1c(Sc2ccc(Cl)cc2)c(C=O)c2ccccc21	Mdm2-MdmX inh 80.8 | Mdm2-MdmX conf 77.0 | Full FLuc ctr 56.9
O=C(Cc1cc(=O)[nH][nH]1)N/N=C/c1cccc2ccccc12	none
Cc1csc(Nc2nc(N)c(C(=O)Nc3cc(Cl)ccc3F)o2)n1	Mdm2-MdmX inh 55.0 | Mdm2-MdmX conf inactive
O=C(CCc1ccccc1)N/N=C/c1cc(Br)ccc1O	Mdm2-MdmX inh 71.4 | Mdm2-MdmX conf 68.7 | Full FLuc ctr inactive
Cc1ccc(C(=O)OC(C)C(=O)NC(C)CCc2ccccc2)o1 (centres undefined)	none (no result: Calb FLC, T cruzi inh)
CCOC(=O)N1CCN(C(=O)C2CCCCC2)CC1	none
O=C(Cn1nc(-c2ccccc2)ccc1=O)Nc1cccc(NC(=O)c2ccccn2)c1	none
O=C(Cc1ccccc1)NC1CCN(Cc2ccccc2)CC1	none
O=S(=O)(c1ccc(Cl)c(NC(=S)N/N=C/c2c(F)cccc2F)c1)N1CCOCC1	Mdm2-MdmX inh 50 | Mdm2-MdmX conf inactive
CN(C)/C=N/c1nc2ncc(-c3ccc(Cl)cc3)c(/N=C/N(C)C)n2n1	none
O=C(CCl)N(c1ccc(Cl)cc1)c1c[nH]c2ccccc12	Mdm2-MdmX inh 69, Calb FLC 113, T cruzi inh 58, CSC inhib 88 | Mdm2-MdmX conf 100 | Full FLuc ctr 52
CC(=O)n1cc(CO)c2ccccc21	none (no result: Beta cell apopt)

Source: PubChem
